According to ChEMBL document CHEMBL1122413, “Chloralanyl and propargylglycyl dipeptides. Suicide substrate containing antibacterials” (1983):
Values after ≈ are worked out from the molar mass of the structure shown.

What follows are compounds tested on Escherichia coli (assay: Minimum inhibitory concentration against Escherichia coli). Details: not given.
Format: functional
Method in brief: (§1)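 Agar dilution on defined peptide susceptibility medium with peptide in serial twofold dilutions. Strains subcultured on blood or chocolate agar. Inoculum from overnight culture in liquid peptide medium, diluted to approx 1×10^7 cfu/mL, applied by Steers replicator. Plates incubated overnight at 37 °C. MIC taken as lowest concentration permitting fewer than ten colonies at 16–18 h.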

Row | SMILES | MIC [µg/mL]
1 | N[C@H](CCl)C(=O)O | 6.25 (≈ 50.6 µM)
2 | C#CCC(N)C(=O)N[C@@H](C)C(=O)O.O=C(O)C(F)(F)F (stereo not given in full) | > 100
3 | C#CCC(NC(=O)[C@H](C)N)C(=O)O.O=C(O)C(F)(F)F (stereo not given in full) | > 100
4 | C[C@H](N)C(=O)N[C@H](CCl)C(=O)O.O=C(O)C(F)(F)F | > 100
5 | C#CC[C@@H](N)C(=O)O | > 100

These compounds were tested on Klebsiella aerogenes (assay: Minimum inhibitory concentration against Enterobacter aerogenes). Details: not given.
Format: functional
Method in brief: as §1

Row | SMILES | MIC [µg/mL]
6 | N[C@H](CCl)C(=O)O | 12.5 (≈ 101 µM)
7 | C#CCC(N)C(=O)N[C@@H](C)C(=O)O.O=C(O)C(F)(F)F (stereo not given in full) | > 100
8 | C#CCC(NC(=O)[C@H](C)N)C(=O)O.O=C(O)C(F)(F)F (stereo not given in full) | > 100
9 | C[C@H](N)C(=O)N[C@H](CCl)C(=O)O.O=C(O)C(F)(F)F | > 100
10 | C#CC[C@@H](N)C(=O)O | > 100

These compounds were tested on Enterobacter cloacae (assay: Minimum inhibitory concentration against Enterobacter cloacae). Details: not given.
Format: functional
Method in brief: as §1

Row | SMILES | MIC [µg/mL]
11 | N[C@H](CCl)C(=O)O | 100 (≈ 809 µM)
12 | C#CCC(N)C(=O)N[C@@H](C)C(=O)O.O=C(O)C(F)(F)F (stereo not given in full) | > 100
13 | C#CCC(NC(=O)[C@H](C)N)C(=O)O.O=C(O)C(F)(F)F (stereo not given in full) | > 100
14 | C[C@H](N)C(=O)N[C@H](CCl)C(=O)O.O=C(O)C(F)(F)F | > 100
15 | C#CC[C@@H](N)C(=O)O | > 100

The compounds below were run on Haemophilus influenzae (assay: Minimum inhibitory concentration against Hemophilus influenzae). Details: not given.
Format: functional
Method in brief: (§2)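 Agar dilution on defined peptide susceptibility medium with hemin (25 μg/mL), NAD (25 μg/mL) and Isovitalex (1%) added, peptide in serial twofold dilutions. Colonies from overnight chocolate or blood agar resuspended in liquid peptide medium to 10⁸ cfu/mL, applied by Steers replicator. Incubation overnight at 37 °C under 7% CO₂. MIC: lowest concentration giving fewer than ten colonies at 16–18 h.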

Row | SMILES | MIC [µg/mL]
16 | N[C@H](CCl)C(=O)O | 6.25 (≈ 50.6 µM)
17 | C#CCC(N)C(=O)N[C@@H](C)C(=O)O.O=C(O)C(F)(F)F (stereo not given in full) | > 100
18 | C#CCC(NC(=O)[C@H](C)N)C(=O)O.O=C(O)C(F)(F)F (stereo not given in full) | > 100
19 | C[C@H](N)C(=O)N[C@H](CCl)C(=O)O.O=C(O)C(F)(F)F | > 100
20 | C#CC[C@@H](N)C(=O)O | > 100

These compounds were tested on Klebsiella pneumoniae (assay: Minimum inhibitory concentration against Klebsiella pneumoniae). Details: not given.
Format: functional
Method in brief: as §1

Row | SMILES | MIC [µg/mL]
21 | N[C@H](CCl)C(=O)O | 100 (≈ 809 µM)
22 | C#CCC(N)C(=O)N[C@@H](C)C(=O)O.O=C(O)C(F)(F)F (stereo not given in full) | > 100
23 | C#CCC(NC(=O)[C@H](C)N)C(=O)O.O=C(O)C(F)(F)F (stereo not given in full) | > 100
24 | C[C@H](N)C(=O)N[C@H](CCl)C(=O)O.O=C(O)C(F)(F)F | > 100
25 | C#CC[C@@H](N)C(=O)O | > 100

These compounds were tested on Morganella morganii (assay: Minimum inhibitory concentration against Morganella morganii). Details: not given.
Format: functional
Method in brief: as §1

Row | SMILES | MIC [µg/mL]
26 | N[C@H](CCl)C(=O)O | > 100
27 | C#CCC(N)C(=O)N[C@@H](C)C(=O)O.O=C(O)C(F)(F)F (stereo not given in full) | > 100
28 | C#CCC(NC(=O)[C@H](C)N)C(=O)O.O=C(O)C(F)(F)F (stereo not given in full) | > 100
29 | C[C@H](N)C(=O)N[C@H](CCl)C(=O)O.O=C(O)C(F)(F)F | > 100
30 | C#CC[C@@H](N)C(=O)O | > 100

The compounds below were run on Pseudomonas aeruginosa (assay: Minimum inhibitory concentration against Pseudomonas aeruginosa). Details: not given.
Format: functional
Method in brief: as §1

Row | SMILES | MIC [µg/mL]
31 | N[C@H](CCl)C(=O)O | > 100
32 | C#CCC(N)C(=O)N[C@@H](C)C(=O)O.O=C(O)C(F)(F)F (stereo not given in full) | > 100
33 | C#CCC(NC(=O)[C@H](C)N)C(=O)O.O=C(O)C(F)(F)F (stereo not given in full) | > 100
34 | C[C@H](N)C(=O)N[C@H](CCl)C(=O)O.O=C(O)C(F)(F)F | > 100
35 | C#CC[C@@H](N)C(=O)O | > 100

These compounds were tested on Proteus mirabilis (assay: Minimum inhibitory concentration against Proteus mirabilis). Details: not given.
Format: functional
Method in brief: as §1

Row | SMILES | MIC [µg/mL]
36 | N[C@H](CCl)C(=O)O | > 100
37 | C#CCC(N)C(=O)N[C@@H](C)C(=O)O.O=C(O)C(F)(F)F (stereo not given in full) | > 100
38 | C#CCC(NC(=O)[C@H](C)N)C(=O)O.O=C(O)C(F)(F)F (stereo not given in full) | > 100
39 | C[C@H](N)C(=O)N[C@H](CCl)C(=O)O.O=C(O)C(F)(F)F | > 100
40 | C#CC[C@@H](N)C(=O)O | > 100

These compounds were tested on Salmonella typhimurium (assay: Minimum inhibitory concentration against Salmonella Typhimurium). Details: Salmonella enterica.
Format: functional, Salmonella enterica subsp. enterica serovar Typhimurium
Method in brief: as §1

Row | SMILES | MIC [µg/mL]
41 | N[C@H](CCl)C(=O)O | 100 (≈ 809 µM)
42 | C#CCC(N)C(=O)N[C@@H](C)C(=O)O.O=C(O)C(F)(F)F (stereo not given in full) | > 100
43 | C#CCC(NC(=O)[C@H](C)N)C(=O)O.O=C(O)C(F)(F)F (stereo not given in full) | > 100
44 | C[C@H](N)C(=O)N[C@H](CCl)C(=O)O.O=C(O)C(F)(F)F | > 100
45 | C#CC[C@@H](N)C(=O)O | > 100

Each compound was assayed on Serratia marcescens (assay: Minimum inhibitory concentration against Serratia marcescens). Details: not given.
Format: functional
Method in brief: as §1

Row | SMILES | MIC [µg/mL]
46 | N[C@H](CCl)C(=O)O | 25 (≈ 202 µM)
47 | C#CCC(N)C(=O)N[C@@H](C)C(=O)O.O=C(O)C(F)(F)F (stereo not given in full) | > 100
48 | C#CCC(NC(=O)[C@H](C)N)C(=O)O.O=C(O)C(F)(F)F (stereo not given in full) | > 100
49 | C[C@H](N)C(=O)N[C@H](CCl)C(=O)O.O=C(O)C(F)(F)F | > 100
50 | C#CC[C@@H](N)C(=O)O | > 100

Each compound was assayed on Shigella flexneri (assay: Minimum inhibitory concentration against Shigella flexneri). Details: not given.
Format: functional
Method in brief: as §1

Row | SMILES | MIC [µg/mL]
51 | N[C@H](CCl)C(=O)O | 50 (≈ 405 µM)
52 | C#CCC(N)C(=O)N[C@@H](C)C(=O)O.O=C(O)C(F)(F)F (stereo not given in full) | > 100
53 | C#CCC(NC(=O)[C@H](C)N)C(=O)O.O=C(O)C(F)(F)F (stereo not given in full) | > 100
54 | C[C@H](N)C(=O)N[C@H](CCl)C(=O)O.O=C(O)C(F)(F)F | > 100
55 | C#CC[C@@H](N)C(=O)O | > 100

Each compound was assayed on Staphylococcus epidermidis (assay: Minimum inhibitory concentration against Staphylococcus epidermidis). Details: not given.
Format: functional
Method in brief: as §1

Row | SMILES | MIC [µg/mL]
56 | N[C@H](CCl)C(=O)O | 25 (≈ 202 µM)
57 | C#CCC(N)C(=O)N[C@@H](C)C(=O)O.O=C(O)C(F)(F)F (stereo not given in full) | 3.12
58 | C#CCC(NC(=O)[C@H](C)N)C(=O)O.O=C(O)C(F)(F)F (stereo not given in full) | 3.12
59 | C[C@H](N)C(=O)N[C@H](CCl)C(=O)O.O=C(O)C(F)(F)F | > 100
60 | C#CC[C@@H](N)C(=O)O | > 100

Each compound was assayed on Streptococcus agalactiae (assay: Minimum inhibitory concentration against Streptococcus agalactiae). Details: not given.
Format: functional
Method in brief: as §2

Row | SMILES | MIC [µg/mL]
61 | N[C@H](CCl)C(=O)O | 12.5 (≈ 101 µM)
62 | C#CCC(N)C(=O)N[C@@H](C)C(=O)O.O=C(O)C(F)(F)F (stereo not given in full) | > 100
63 | C#CCC(NC(=O)[C@H](C)N)C(=O)O.O=C(O)C(F)(F)F (stereo not given in full) | 50
64 | C[C@H](N)C(=O)N[C@H](CCl)C(=O)O.O=C(O)C(F)(F)F | > 100
65 | C#CC[C@@H](N)C(=O)O | > 100

What follows are compounds tested on Staphylococcus aureus (assay: Minimum inhibitory concentration against Staphylococcus aureus). Details: not given.
Format: functional
Method in brief: as §1

Row | SMILES | MIC [µg/mL]
66 | N[C@H](CCl)C(=O)O | 12.5 (≈ 101 µM)
67 | C#CCC(N)C(=O)N[C@@H](C)C(=O)O.O=C(O)C(F)(F)F (stereo not given in full) | 50
68 | C#CCC(NC(=O)[C@H](C)N)C(=O)O.O=C(O)C(F)(F)F (stereo not given in full) | > 100
69 | C[C@H](N)C(=O)N[C@H](CCl)C(=O)O.O=C(O)C(F)(F)F | > 100
70 | C#CC[C@@H](N)C(=O)O | 50 (≈ 442 µM)

Each compound was assayed on Enterococcus faecalis (assay: Minimum inhibitory concentration against Streptococcus faecalis). Details: not given.
Format: functional
Method in brief: as §1

Row | SMILES | MIC [µg/mL]
71 | N[C@H](CCl)C(=O)O | 50 (≈ 405 µM)
72 | C#CCC(N)C(=O)N[C@@H](C)C(=O)O.O=C(O)C(F)(F)F (stereo not given in full) | > 100
73 | C#CCC(NC(=O)[C@H](C)N)C(=O)O.O=C(O)C(F)(F)F (stereo not given in full) | > 100
74 | C[C@H](N)C(=O)N[C@H](CCl)C(=O)O.O=C(O)C(F)(F)F | > 100
75 | C#CC[C@@H](N)C(=O)O | > 100

The compounds below were run on Streptococcus pyogenes (assay: Minimum inhibitory concentration against Streptococcus pyogenes). Details: not given.
Format: functional
Method in brief: as §2

Row | SMILES | MIC [µg/mL]
76 | N[C@H](CCl)C(=O)O | 12.5 (≈ 101 µM)
77 | C#CCC(N)C(=O)N[C@@H](C)C(=O)O.O=C(O)C(F)(F)F (stereo not given in full) | > 100
78 | C#CCC(NC(=O)[C@H](C)N)C(=O)O.O=C(O)C(F)(F)F (stereo not given in full) | > 100
79 | C[C@H](N)C(=O)N[C@H](CCl)C(=O)O.O=C(O)C(F)(F)F | > 100
80 | C#CC[C@@H](N)C(=O)O | > 100
